TPT1 inh: C. albicans TPT1 enzyme inhibition | AID 1962 | 300,000 tested, 0.81% active | recombinant caTPT1, FP RNA substrate dephosphorylation | inhibition, % at 5 µM;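 active = inhibition above the mean of all tested compounds plus 3 SD, set per screening campaign, cut at about 24% in these data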;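 also: plate controls were DMSO alone for no effect and ferristatin control at 100 nM for full effect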
CSN deneddyl inh: CSN deneddylation inhibition; inhibition, % at 12.5 µM; AID 651999; 360,000 tested, 0.38% active; Purified CSN, SCF-Nedd8-OG deneddylation, fluorescence polarization;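 active = pattern-corrected inhibition above about 35%, with an unprinted fluorescence ratio check between 0.5 and 1.5, limit read from the data, passing the limit was not always enough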;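 also: 0% = enzyme with substrate and 100% = substrate without enzyme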
Target sequence (Q92905 whole entry, looked up, one chain of several): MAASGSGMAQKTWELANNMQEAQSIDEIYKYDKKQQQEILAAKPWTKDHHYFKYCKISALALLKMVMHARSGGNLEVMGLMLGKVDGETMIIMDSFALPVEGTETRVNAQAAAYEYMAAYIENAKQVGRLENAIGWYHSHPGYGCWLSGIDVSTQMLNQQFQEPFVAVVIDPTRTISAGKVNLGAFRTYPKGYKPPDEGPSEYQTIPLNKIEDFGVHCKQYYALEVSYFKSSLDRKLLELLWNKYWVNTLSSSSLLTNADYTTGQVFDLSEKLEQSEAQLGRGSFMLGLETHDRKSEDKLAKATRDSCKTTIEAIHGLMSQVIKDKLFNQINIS
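Detection – fluorescence polarization · System – HEK293T-derived human Csn5 enzyme · Controls – substrate-only high control, full reaction low control · Timing – 90 min, room temperature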
NadD inh: inhibitors of Staphylococcus aureus NadD; purified NadD enzyme, colorimetric absorbance read-out; inhibition, % at 20 µM; 360,000 tested, 0.78% active; AID 602399; in the data active = inhibition above about 26%
PP1 inh: PP1-alpha (human) inhibition in PP5 counter-screen; AID 2235; P62136; inhibition, % at 6.7 µM; 320,000 tested, 0.9% active; purified PP1alpha, OMFP fluorescence;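 active = inhibition above the mean inhibition of all tested compounds plus 3 SD, computed separately for each screening campaign, cut at about 15% in these data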
Rpn11 inh: inhibitors of human proteasome Rpn11. human 26S proteasome, Ub4-pepOG fluorescence polarization; 20S core pre-blocked with epoxomicin. 360,000 tested, 0.59% active. inhibition, % at 20 µM. O00487;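 active = inhibition at 20 µM, scaled to each plate's controls, above about 33%, limit read from the data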
HNF4A DNA FP: change in binding of human HNF4 alpha to DNA. P41235. HNF4a-FITC DNA binding, fluorescence polarization, 1 h. activity change, % at 10 µM. 360,000 tested, 0.3% active; in the data active = activity change above about 30%, passing the limit was not always enough
caTPT1 confirm: TPT1 (C. albicans) inhibition, confirmation | inhibition, % at 5 µM | shares compounds with TPT1 inh | recombinant caTPT1, fluorescence polarization, RNase T1 coupled | 2,400 tested, 74% active;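 active = inhibition above the primary screen limit, the mean inhibition of all tested compounds plus 3 SD, cut at about 25% in these data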
RNase T1 counter: blocks Aspergillus oryzae RNase T1, a TPT1 counter-screen; shares compounds with TPT1 inh; RNase T1 cleavage, fluorescence polarization, 1536-well; inhibition, % at 5 µM; 2,400 tested, 83% active;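 active = inhibition above the solvent-only control well mean plus 3 SD, limit set per screening run, cut at about 23% in these data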;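 also: plate controls were DMSO wells with enzyme for no effect and wells without RNase T1 for full effect; inhibitors block cleavage so intact labeled substrate keeps polarization high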
Target sequence (P00651 whole entry, looked up): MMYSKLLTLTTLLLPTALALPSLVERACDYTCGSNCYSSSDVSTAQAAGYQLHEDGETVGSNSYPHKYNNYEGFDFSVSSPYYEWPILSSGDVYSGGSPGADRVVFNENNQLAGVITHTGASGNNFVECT
* marks the source's active call; other numbers are inactive results; · = not tested or not shown. In the library only some 2.7% were active in any assay of this set; here they are far more common.

SMILES | TPT1 inh | CSN deneddyl inh | NadD inh | PP1 inh | Rpn11 inh | HNF4A DNA FP | caTPT1 confirm | RNase T1 counter
CCCCCCc1cc2cc(-c3nnc(-c4ccccc4O)o3)c(=O)oc2cc1O | 121* | -73 | 3 | 1 | · | -98 | 114* | 113*
CC(C(=O)O)N1C(=O)/C(=C/C=C/c2ccco2)SC1=S (centres undefined) | 61* | 49 | 27 | 11 | · | -47 | 34* | 45*
CC(=O)c1ccc(-n2c(-c3cc(-c4ccco4)[nH]n3)n[nH]c2=S)cc1 | 2 | 28 | 9 | -3 | 7 | -2 | · | ·
COc1cnc(-c2ccccn2)nc1NC(C)C | 2 | -16 | 0 | 4 | -1 | 6 | · | ·
CCN(C(=O)C(C)N1C(=O)/C(=C/c2ccco2)SC1=S)C1CCS(=O)(=O)C1 (centres undefined) | 10 | 34 | 10 | -7 | 10 | -2 | · | ·
Cc1ccc(-n2c(C)cc(/C=N/Nc3ccc([N+](=O)[O-])cn3)c2C)cc1 | 34* | 7 | 15 | 5 | 19 | 3 | 35* | 47*
Nc1nnc(-c2ccco2)s1 | 2 | 0 | 2 | 3 | -7 | 2 | · | ·
Cc1cc(/C=C2/C(=O)N(C)C(=S)N2C)c(C)n1C1CC1 | 30* | 6 | 6 | 0 | 8 | 12 | 46* | 55*
Cc1cccc(S(=O)(=O)c2c(N)n(/N=C/c3cccnc3)c3nc4ccccc4nc23)c1 | 33* | 0 | 4 | -6 | 0 | -1 | 53* | 70*
Cc1ccc(N/C=C2/Sc3ccccc3NC2=O)cc1 | 28* | 15 | 0 | 4 | · | 32 | 47* | 53*
COc1ccccc1N1C(=O)C2C(C(=O)c3ccccc3)=NN(c3ccc(C)cc3)C2C1=O (centres undefined) | 51* | 6 | 8 | 9 | -62 | -23 | 65* | 73*
CCCc1[nH]nc2c1C(c1ccc(OCCN3CCOCC3)c(OC)c1)C(C#N)=C(N)O2 (centres undefined) | -5 | -1 | 10 | -1 | 8 | 2 | · | ·
O=C1/C(=C\c2ccc(-c3ccccc3Cl)o2)SC(=S)N1CC1CCCO1 (centres undefined) | 27* | 7 | 10 | -3 | 0 | -9 | 48* | 61*
C[n+]1cc(C(=O)N2CCCCC2)ccc1/C=C/c1c[nH]c2ccccc12 | 132* | 149 | 14 | -6 | · | 147 | 109* | 109*
COc1ccc(/C=C2/SC(c3ccc(C)cc3)=NC2=O)cc1OC | 112* | 98 | -4 | 0 | · | 101 | 80* | 85*
CC(=O)NC/C(C)=N\Nc1ccc([N+](=O)[O-])cc1 | 32* | 13 | 2 | 0 | 36 | 10 | 43* | 55*
C=CCn1c(SCc2nc3sc(C(=O)O)c(C)c3c(=O)[nH]2)nnc1-c1ccc(F)cc1 | -1 | 3 | 5 | -2 | -3 | 1 | · | ·
COc1ccc(-c2ccc3c(c2)S(=O)(=O)c2cccc(C(=O)NCc4ccccc4Cl)c2C3=O)cc1OC | · | 14 | 7 | 0 | -1 | -2 | · | ·
COc1cc(C(=O)NCCSc2ccc(Cl)cc2)cc(OC)c1OC | 0 | 0 | -3 | -11 | 4 | -1 | · | ·
Cc1ccc(S(=O)(=O)N2CCCCC2)cc1NC(=O)COC(=O)C1(C)CC1(Cl)Cl (centres undefined) | · | -5 | -10 | 0 | 2 | 2 | · | ·
CC1(C)OC(=O)C(=Cc2ccc(-c3ccc(S(N)(=O)=O)cc3)o2)C(=O)O1 | 28* | 12 | 4 | 2 | 15 | 10 | 8 | 13
COc1ccc(Cn2c(O)cc(=O)[nH]c2=O)cc1 | 26* | 15 | 6 | -2 | 16 | 0 | 21 | 28*
C=Cc1ccc(N=Cc2c(O)ccc3ccccc23)cc1 | 40* | 39* | -5 | 0 | · | 80 | 129* | 133*

Bioassay records from PubChem BioAssay.
